This note sets out measurements from ChEMBL document CHEMBL4725263, “Discovery of potential dual-target prodrugs of HIV-1 reverse transcriptase and nucleocapsid protein 7” (Bioorg Med Chem Lett, 2020).

A short description of data set [1]: Cytotoxicity in mock-infected human MT4 assessed as reduction in cell viability incubated for 5 days by MTT assay. Format: cell-based. The following applies: mock-infected MT4 cells, time 5 day. In outline:
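Mock-infected MT-4 cultures were run alongside the HIV-1 IIIB and RES056 (K103N/Y181C) protection assays and incubated for 5 days. Viability was read by MTT. CC50 is the concentration that cuts viability of the mock-infected cultures by 50%.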

A short description of data set [2]: Cytotoxicity in human TZM assessed as reduction in cell viability incubated for 5 days by MTT assay. Type of data set: cell-based. The conditions noted are these: TZM cells, time 5 day. In short, it runs like this:
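Uninfected TZM-bl cells were exposed to compound in parallel with the HIV-1 NL4-3 antiviral assay. CC50 is the concentration that cuts viability by 50%. Each compound was run in at least triplicate, and values were averaged from at least four independent experiments.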

Data set [3] is described as follows: Inhibition of reverse transcriptase/nucleocapsid protein 7 in wild type HIV1 3B infected in human MT4 cells assessed as protection against virus-induced cytopathic effect incubated for 5 days by MTT assay. Format: cell-based. The following applies: Human immunodeficiency virus 1, 3B, MT4, 120 h. In outline: (§1)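 MT-4 cells infected with HIV-1 IIIB (wild type) or RES056 (K103N/Y181C RT double mutant); 5-day incubation; viability by MTT. EC50 is the concentration giving 50% protection against virus-induced cytotoxicity. CC50 is the concentration cutting viability of mock-infected cultures by 50%. SI is CC50/EC50. Fold resistance is EC50 mutant/EC50 wild type.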

Data set [4] is described as follows: Inhibition of nucleocapsid protein 7/reverse transcriptase K103N/Y181C double mutant in HIV1 RES056 infected in human MT4 cells assessed as protection against virus-induced cytopathic effect incubated for 5 days by MTT assay. Format: cell-based. The conditions noted are these: Human immunodeficiency virus 1, RES056, MT4, 120 h. In short, it runs like this: as §1

A short description of data set [5]: Selectivity index, ratio of CC50 for cytotoxicity in mock-infected human MT4 cells assessed as reduction in cell viability incubated for 5 days by MTT to EC50 for inhibition of reverse transcriptase/nucleocapsid protein 7 in wild type HIV1 3B infected in human MT4 cells assessed as protection against virus-induced cytopathic effect incubated for 5 days by MTT assay. Format: toxicity, cell-based. The conditions noted are these: time 5 day, read-out: Ratio CC50/EC50. In short, it runs like this: as §1
In general terms: Protection from cytopathic effect is a common read-out in antiviral testing.

Data set [6] is described as follows: Selectivity index, ratio of CC50 for cytotoxicity in mock-infected human MT4 cells assessed as reduction in cell viability incubated for 5 days by MTT to EC50 for inhibition of reverse transcriptase K103N/Y181C double mutant/nucleocapsid protein 7 in HIV1 RES056 infected in human MT4 cells assessed as protection against virus-induced cytopathic effect incubated for 5 days by MTT assay. The following applies: time 5 day, read-out: Ratio CC50/EC50. Format: toxicity, cell-based. In short, it runs like this:
as §1

The subject of data set [7] is Human immunodeficiency virus 1. Put plainly: Fold resistance, ratio of EC50 for inhibition of reverse transcriptase K103N/Y181C double mutant/nucleocapsid protein 7 in HIV1 RES056 infected in human MT4 cells assessed as protection against virus-induced cytopathic effect incubated for 5 days by MTT assay to EC50 for reverse transcriptase/nucleocapsid protein 7 in wild type HIV1 3B infected in human MT4 cells assessed as protection against virus-induced cytopathic effect incubated for 5 days by MTT assay. Type of data set: cell-based. The conditions noted are these: time 5.0 day. In short, it runs like this:
as §1

Data set [8] in a line: Inhibition of reverse transcriptase/nucleocapsid protein 7 in wild type HIV1 NL4-3 infected in human TZM-bl cells assessed as protection against virus-induced cytopathic effect incubated for 5 days by MTT assay. Type of data set: cell-based. The conditions noted are these: Human immunodeficiency virus 1, NL4-3, TZM-bl, 120 h.
Data set [9] is described as follows: Selectivity index, ratio of CC50 for cytotoxicity in human TZM-bl assessed as reduction in cell viability incubated for 5 days by MTT to EC50 for inhibition of reverse transcriptase/nucleocapsid protein 7 in wild type HIV1 NL4-3 infected in human TZM-bl cells assessed as protection against virus-induced cytopathic effect incubated for 5 days by MTT assay. Type of data set: toxicity, cell-based. The conditions noted are these: time 5 day, read-out: Ratio CC50/EC50.

A short description of data set [10]: Prodrug conversion in human plasma assessed as […] measured after 10 mins at 37 degree C by LC-MS/MS analysis. Type of data set: ADME, cell-free. In outline: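 Prodrug incubated in human plasma (pH 7.4 ± 0.1) at 37 °C for 1 h. Remaining prodrug and formed MT and AZT measured by LC-MS/MS, in triplicate at each time point. Decrease in prodrug plotted against MT formed over the first 10 min with a linear fit.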

Data set [11] in a line: Prodrug conversion in human plasma assessed as enzyme-mediated drug hydrolysis measured after 10 mins at 37 degree C by LC-MS/MS analysis.

As to `Cc1cn([C@H]2C[C@H](N=[N+]=[N-])[C@@H](COC(=O)CCC(=O)OCSc3ccccc3C(=O)NCCC(N)=O)O2)c(=O)[nH]c1=O`, the figures for the 50% cytotoxic concentration (CC50) at 120 h in data set [1] and in data set [2] were 124000 nM and more than 1660 nM, respectively.

For `Cc1cn([C@H]2C[C@H](N=[N+]=[N-])[C@@H](COC(=O)CC(C)CC(=O)OCSc3ccccc3C(=O)NCCC(N)=O)O2)c(=O)[nH]c1=O` (stereo partly specified), the values for the CC50 at 120 h in [1] and in data set [2] were more than 198000 nM and more than 1580 nM, respectively.

For `Cc1cn([C@H]2C[C@H](N=[N+]=[N-])[C@@H](COC(=O)CC(C)(C)CC(=O)OCSc3ccccc3C(=O)NCCC(N)=O)O2)c(=O)[nH]c1=O`, the figures for the CC50 at 120 h in [1] and in [2] were more than 194000 nM and more than 1550 nM, respectively.

Regarding `Cc1cn([C@H]2C[C@H](N=[N+]=[N-])[C@@H](COC(=O)CCCCC(=O)OCSc3ccccc3CNCCC(N)=O)O2)c(=O)[nH]c1=O`, the figures for the EC50 in data set [3], in data set [4] and in [8] were 42 nM, 1330 nM and 308 nM, respectively. Also, the CC50 at 120 h was more than 198000 nM in [1] and more than 1580 nM in data set [2]. Moreover, the selectivity ratio at 120 h is more than 4660 in data set [5], more than 149 in data set [6] and more than 4.76 in data set [9]. Besides, the Ratio EC50 in data set [7] was found to be 31.6. Also, the Drug metabolism entry in data set [10] is “Metabolite_Detected”; in [11] it was 100%.

With `Cc1cn([C@H]2C[C@H](N=[N+]=[N-])[C@@H](CO)O2)c(=O)[nH]c1=O` [ZIDOVUDINE], the EC50 in [3] came out at 11 nM; in data set [4] it was 1200 nM; in [8], 16 nM. For the same compound, the CC50 at 120 h is more than 7480 nM in data set [1] and more than 374 nM in [2]. The selectivity ratio at 120 h is more than 645 in data set [5], more than 6.25 in [6] and more than 23.4 in data set [9].

In the case of `Cc1cn([C@H]2C[C@H](N=[N+]=[N-])[C@@H](COC(=O)CCCC(=O)OCSc3ccccc3C(=O)NCCC(N)=O)O2)c(=O)[nH]c1=O`, the CC50 at 120 h is more than 202000 nM in [1] and more than 1620 nM in data set [2].

As to `NC(=O)CCNC(=O)c1ccccc1S`, the EC50 in data set [3] amounted to 5260 nM; in [4] it was 7940 nM; in [8], 2360 nM. In addition, the figures for the CC50 at 120 h in data set [1] and in data set [2] were 332000 nM and 82500 nM, respectively. For the same compound, the selectivity ratio at 120 h in data set [5] is 63; in [6] it was 41.9; in [9], more than 34.9. Besides, the Ratio EC50 in data set [7] is 1.5.

Broadly, the CC50 is the concentration at which the toxic effect on the cells reaches its halfway point. For orientation: EC50 means the midpoint of the concentration-response curve.
